Holding throughout (type): cell-based
Assay [1] has as its target T1, full-length wild-type LPA1 (Homo sapiens, UniProt Q92633). As to the kind of experiment: Ca2+ mobilization assay in B103 cells expressing full-length wild-type LPA1. To be noted: read-out: EC50, Ca2+ mobilization assay; B103 cells heterologously expressing full-length wild-type LPA1; normalized to 3 μM 1-oleoyl-LPA (Figure 6D). (In general: A change in cytosolic calcium serves as a functional read-out for many receptors and channels.)

Assay [2] addresses T1, full-length wild-type LPA1. As to the kind of experiment: cAMP assay. To be noted: read-out: EC50, cAMP assay; B103 cells expressing full-length wild-type LPA1; 10 μM forskolin; n=2 (Figure 6D). On the technique in general: Cyclic AMP is a second messenger, typically raised through Gs and lowered through Gi signalling.
Assay [3] concerns the target T2, LPA1 (Homo sapiens, UniProt Q92633). As to the kind of experiment: Neurite retraction assay in B103 cells expressing LPA1. The following applies: stable cell line expressing LPA1, 15 min treatment. In a few lines:
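B103 rat neuroblastoma stable line carrying HA-tagged full-length human LPA1 (G418-selected, sorted for high anti-HA staining), serum-starved overnight in FreeStyle 293 medium. Cells were given ligands for 15 min at 37°C, washed, and fixed in 2% paraformaldehyde. Under the microscope, round cells lacking neurite extensions were counted and expressed as a percentage of observed cells.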

Assay [4] concerns the target T2, LPA1. As to the kind of experiment: F-actin stress fiber formation assay in B103 cells expressing LPA1. The following applies: 15 min treatment. In a few lines:
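Rat neuroblastoma B103 cells stably expressing HA-tagged full-length human LPA1 (G418 selection, FACS-sorted for high anti-HA signal), starved overnight in FreeStyle 293 medium, then exposed to ligands for 15 min at 37°C. Cells were fixed with 2% paraformaldehyde, washed with 0.3% Triton X-100 in PBS, stained with 1 μg/mL rhodamine-phalloidin for 30 min at room temperature, and imaged by confocal microscopy.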

Three molecules from publication PMC4476059 (Cell, 2015) can be followed below.

By EC50 is commonly meant the concentration giving half of the maximal effect.

Molecules are shown by their SMILES.

T1 sequence (Q92633 whole entry): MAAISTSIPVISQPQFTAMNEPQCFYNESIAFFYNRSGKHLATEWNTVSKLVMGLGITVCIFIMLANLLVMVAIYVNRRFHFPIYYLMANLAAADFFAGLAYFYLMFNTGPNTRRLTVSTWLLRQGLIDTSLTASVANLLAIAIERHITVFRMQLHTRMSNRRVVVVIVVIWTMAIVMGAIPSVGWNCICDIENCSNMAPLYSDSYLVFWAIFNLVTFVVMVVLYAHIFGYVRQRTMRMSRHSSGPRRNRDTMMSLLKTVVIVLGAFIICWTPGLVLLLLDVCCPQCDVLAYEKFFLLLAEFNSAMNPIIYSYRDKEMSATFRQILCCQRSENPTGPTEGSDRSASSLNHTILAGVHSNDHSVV
T2 sequence (Q92633 whole entry): as above

For the molecule `CCCCC/C=C\C/C=C\C/C=C\C/C=C\CCCC(=O)OC[C@@H](O)COP(=O)(O)O` [1-ALPA, 1-arachidonoyl-LPA], the EC50 in assay [1] was determined as 1120 ± 1480 nM.
For `CCCCCCCC/C=C\CCCCCCCC(=O)OCC(O)COP(=O)(O)O` (centres unmarked) [LPA 18:1 sn1, 1-oleoyl-LPA], the EC50 in assay [2] stood at 0.345 ± 0.202 nM; in assay [1], 146 ± 74 nM.
With `CCCCC/C=C\C/C=C\C/C=C\C/C=C\CCCC(=O)NCCOP(=O)(O)O` [pAEA], at LPA1 [3], the “Neurite retraction (cell morphology change mediated by LPA1)” value was “robust activation”. At LPA1 [4], the “F-actin stress fiber formation” value is on record as “activated”.
